Test results as given in ChEMBL document CHEMBL4689842, “EUbOPEN Chemogenomics Library wave 1” (2021).

Tests used:
Type in all cases: toxicity, cell-based
[1] = tested on: Fibroblast; assay: Incucyte cell viability with human fibroblast; conditions: 10 µM, compound concentration 10 uM; also: filed as whole numbers so only -1 and 0 and 1 occur
[2] = tested on: HEK-293T; assay: Incucyte cell viability with HEK293T; conditions: human, 10 µM, compound concentration 10 uM; also: filed as whole numbers so only -1 and 0 and 1 occur
[3] = tested on: Fibroblast; assay: Multiplex assay against human fibroblast
Method in brief: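 With compound added, live cells were imaged on a CQ1 microscope at 37°C and 5% CO2; staining with Hoechst33342, BioTracker Green Microtubule Cytoskeleton Dye, MitoTracker Red and Annexin V Alexa Fluor 680 had been done at seeding. The CellPathfinder machine-learning gating scheme split cells into Hoechst high-intensity objects or normal cells, normal cells into healthy, pyknosed or fragmented nuclei, and pyknosed cells into mitotic or apoptotic. The tubulin, mitochondrial-mass and membrane-permeability phenotypes are per cents of healthy-nucleus cells.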

[4] = 6 h, replicate number 1, timepoint 6 hours
[5] = 12 h, replicate number 1, timepoint 12 hours
[6] = 18 h, replicate number 1, timepoint 18 hours
[7] = 24 h, replicate number 1, timepoint 24 hours
[8] = 12 h, 1 µM, compound concentration 1 uM, replicate 1
[9] = 12 h, 1 µM, compound concentration 1 uM, replicate 2
[10] = 12 h, 10 µM, compound concentration 10 uM, replicate 1
[11] = 12 h, 10 µM, compound concentration 10 uM, replicate 2
[12] = 24 h, 1 µM, compound concentration 1 uM, replicate 1
[13] = 24 h, 1 µM, compound concentration 1 uM, replicate 2

Question: With `CC(C)c1cc(Nc2nc(N3CCC[C@H](N)C3)ncc2C(N)=O)cc(C(C)C)n1` as the compound, how does the “Growth Rate” value ([1]; 0 h, replicate number 1, timepoint 0 hours) read?
Answer: 0

Question: What about the “Growth Rate” value [1, 4] of the same compound?
Answer: 1

Question: And the “Growth Rate” value ([1]; 6 h, replicate number 2, timepoint 6 hours)?
Answer: 0

Question: And the “Growth Rate” value [1, 5]?
Answer: 1

Question: What about the “Growth Rate” value ([1]; 12 h, replicate number 2, timepoint 12 hours) of the same compound?
Answer: 0

Question: What about the “Growth Rate” value [1, 6] of the same compound?
Answer: 0

Question: What about the “Growth Rate” value [1, 7] of the same compound?
Answer: 0

Question: And the “Growth Rate” value [2, 4]?
Answer: 0

Question: And the “Growth Rate” value [2, 5]?
Answer: 0

Question: And the “Growth Rate” value [2, 6]?
Answer: 0

Question: And the “Growth Rate” value [2, 7]?
Answer: 0

Question: And the “Population Apoptotic (%)” value [3, 8]?
Answer: 57%

Question: And the “Population Fragmented Nuclei (%)” value [3, 8]?
Answer: 33%

Question: And the “Population Healthy Nuclei (%)” value [3, 8]?
Answer: 36%

Question: What about the “Population Hoechst High Intensity Objects (%)” value [3, 8] of the same compound?
Answer: 13%

Question: And the “Population Membrane Permeable-Phenotype (%)” value [3, 8]?
Answer: 22%

Question: And the “Population Mitochondria Different-Phenotype (%)” value [3, 8]?
Answer: 22%

Question: What about the “Population Mitotic Cells (%)” value [3, 8] of the same compound?
Answer: 42%

Question: What about the “Population Normal (%)” value [3, 8] of the same compound?
Answer: 86%

Question: What about the “Population Pyknosed Nuclei (%)” value [3, 8] of the same compound?
Answer: 30%

Question: And the “Population Tubulin-Different-Phenotype (%)” value [3, 8]?
Answer: 82%

Question: And the “Total Cell Count” value [3, 8]?
Answer: 127

Question: What about the “Population Apoptotic (%)” value [3, 9] of the same compound?
Answer: 44%

Question: What about the “Population Fragmented Nuclei (%)” value [3, 9] of the same compound?
Answer: 12%

Question: What about the “Population Healthy Nuclei (%)” value [3, 9] of the same compound?
Answer: 75%

Question: And the “Population Hoechst High Intensity Objects (%)” value [3, 9]?
Answer: 9%

Question: What about the “Population Membrane Permeable-Phenotype (%)” value [3, 9] of the same compound?
Answer: 16%

Question: And the “Population Mitochondria Different-Phenotype (%)” value [3, 9]?
Answer: 92%

Question: And the “Population Mitotic Cells (%)” value [3, 9]?
Answer: 55%

Question: What about the “Population Normal (%)” value [3, 9] of the same compound?
Answer: 90%

Question: And the “Population Pyknosed Nuclei (%)” value [3, 9]?
Answer: 12%

Question: What about the “Population Tubulin-Different-Phenotype (%)” value [3, 9] of the same compound?
Answer: 96%

Question: What about the “Total Cell Count” value [3, 9] of the same compound?
Answer: 82

Question: And the “Population Apoptotic (%)” value [3, 10]?
Answer: 59%

Question: What about the “Population Fragmented Nuclei (%)” value [3, 10] of the same compound?
Answer: 30%

Question: And the “Population Healthy Nuclei (%)” value [3, 10]?
Answer: 37%

Question: What about the “Population Hoechst High Intensity Objects (%)” value [3, 10] of the same compound?
Answer: 28%

Question: And the “Population Membrane Permeable-Phenotype (%)” value [3, 10]?
Answer: 34%

Question: And the “Population Mitochondria Different-Phenotype (%)” value [3, 10]?
Answer: 30%

Question: What about the “Population Mitotic Cells (%)” value [3, 10] of the same compound?
Answer: 40%

Question: What about the “Population Normal (%)” value [3, 10] of the same compound?
Answer: 71%

Question: What about the “Population Pyknosed Nuclei (%)” value [3, 10] of the same compound?
Answer: 31%

Question: What about the “Population Tubulin-Different-Phenotype (%)” value [3, 10] of the same compound?
Answer: 76%

Question: And the “Total Cell Count” value [3, 10]?
Answer: 96

Question: What about the “Population Apoptotic (%)” value [3, 11] of the same compound?
Answer: 65%

Question: What about the “Population Fragmented Nuclei (%)” value [3, 11] of the same compound?
Answer: 19%

Question: What about the “Population Healthy Nuclei (%)” value [3, 11] of the same compound?
Answer: 31%

Question: And the “Population Hoechst High Intensity Objects (%)” value [3, 11]?
Answer: 14%

Question: And the “Population Membrane Permeable-Phenotype (%)” value [3, 11]?
Answer: 100%

Question: What about the “Population Mitochondria Different-Phenotype (%)” value [3, 11] of the same compound?
Answer: 93%

Question: And the “Population Mitotic Cells (%)” value [3, 11]?
Answer: 34%

Question: And the “Population Normal (%)” value [3, 11]?
Answer: 85%

Question: And the “Population Pyknosed Nuclei (%)” value [3, 11]?
Answer: 48%

Question: And the “Population Tubulin-Different-Phenotype (%)” value [3, 11]?
Answer: 100%

Question: What about the “Total Cell Count” value [3, 11] of the same compound?
Answer: 55

Question: And the “Population Apoptotic (%)” value [3, 12]?
Answer: 48%

Question: And the “Population Fragmented Nuclei (%)” value [3, 12]?
Answer: 30%

Question: And the “Population Healthy Nuclei (%)” value [3, 12]?
Answer: 32%

Question: What about the “Population Hoechst High Intensity Objects (%)” value [3, 12] of the same compound?
Answer: 25%

Question: What about the “Population Membrane Permeable-Phenotype (%)” value [3, 12] of the same compound?
Answer: 17%

Question: What about the “Population Mitochondria Different-Phenotype (%)” value [3, 12] of the same compound?
Answer: 14%

Question: What about the “Population Mitotic Cells (%)” value [3, 12] of the same compound?
Answer: 51%

Question: What about the “Population Normal (%)” value [3, 12] of the same compound?
Answer: 74%

Question: And the “Population Pyknosed Nuclei (%)” value [3, 12]?
Answer: 36%

Question: And the “Population Tubulin-Different-Phenotype (%)” value [3, 12]?
Answer: 77%

Question: What about the “Total Cell Count” value [3, 12] of the same compound?
Answer: 143

Question: And the “Population Apoptotic (%)” value [3, 13]?
Answer: 26%

Question: And the “Population Fragmented Nuclei (%)” value [3, 13]?
Answer: 10%

Question: What about the “Population Healthy Nuclei (%)” value [3, 13] of the same compound?
Answer: 68%

Question: And the “Population Hoechst High Intensity Objects (%)” value [3, 13]?
Answer: 5%

Question: What about the “Population Membrane Permeable-Phenotype (%)” value [3, 13] of the same compound?
Answer: 30%

Question: What about the “Population Mitochondria Different-Phenotype (%)” value [3, 13] of the same compound?
Answer: 96%

Question: And the “Population Mitotic Cells (%)” value [3, 13]?
Answer: 73%

Question: What about the “Population Normal (%)” value [3, 13] of the same compound?
Answer: 94%

Question: What about the “Population Pyknosed Nuclei (%)” value [3, 13] of the same compound?
Answer: 20%
